Measured values: ChEMBL document CHEMBL1153527, “Discovery of a novel series of quinolone and naphthyridine derivatives as potential topoisomerase I inhibitors by scaffold modification” (J Med Chem, 2009)
pIC50: −log10 of the molar value. Activity calls are given as the source filed them. No cut-off for these calls is given here.

Columns and labels:
HeLa = assay: Cytotoxicity against p53-deficient human HeLa cells after 48 hrs by SRB assay; format: functional, cell-based
Procedure, shortened: (§1)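 Cell lines came from CCRC, Taiwan. Cells were seeded at about 5 × 10^3 per well and left overnight. They were then given serum-free medium containing 0-10 μM compound (0.08-10 μM serial dilutions) for 48 h at 37 °C. Cells were fixed with TCA (10% final), stained with SRB (0.4% final), and the dye was dissolved in 10 mM Tris with A515 read. IC50 was taken from a fitted log concentration-response curve.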

HepG2 = assay: Cytotoxicity against human HepG2 cells expressing wild type p53 after 48 hrs by SRB assay; format: functional, cell-based; settings: HepG2, 48 h; procedure, shortened: as §1
A549 = assay: Cytotoxicity against human A549 cells expressing wild type p53 after 48 hrs by SRB assay; format: functional, cell-based; settings: A549, 48 h; procedure, shortened: as §1
K562 = assay: Cytotoxicity against p53-deficient human K562 cells after 48 hrs by SRB assay; format: functional, cell-based; settings: K562, 48 h
A2780 = assay: Cytotoxicity against human A2780 cells after 48 hrs by MTT assay; format: functional, cell-based; settings: A2780, 48 h
HT-29 = assay: Cytotoxicity against human HT-29 cells expressing p53 mutant after 48 hrs by SRB assay; format: functional, cell-based; settings: HT-29, 48 h; procedure, shortened: as §1
MCF7 = assay: Cytotoxicity against estrogen receptor-positive human MCF7 cells expressing wild type p53 after 48 hrs by SRB assay; format: functional, cell-based; settings: MCF7, 48 h; procedure, shortened: as §1
AGS = assay: Cytotoxicity against human AGS cells expressing wild type p53 after 48 hrs by SRB assay; format: functional, cell-based; procedure, shortened: as §1
Bel-7402 = assay: Cytotoxicity against human Bel7402 cells after 48 hrs by MTT assay; format: functional, cell-based; settings: Bel-7402, 48 h
PC-3 = assay: Cytotoxicity against p53-deficient human PC3 cells after 48 hrs by SRB assay; format: functional, cell-based; settings: PC-3, 48 h; procedure, shortened: as §1
THP-1 = assay: Cytotoxicity against human THP1 cells expressing p53 mutant after 48 hrs by SRB assay; format: functional, cell-based; settings: THP-1, 48 h
[1] = Cytotoxicity against estrogen receptor-negative human […] cells expressing p53 mutant after 48 hrs by SRB assay; format: functional, cell-based; procedure, shortened: as §1
U-937 = assay: Cytotoxicity against human U937 cells expressing p53 mutant after 48 hrs by SRB assay; format: functional, cell-based; settings: U-937, 48 h
[2] = Cytotoxicity against p53-deficient human Hep3B cells after 48 hrs by SRB assay; format: functional, cell-based, Hep 3B2; procedure, shortened: as §1
KB = assay: Cytotoxicity against human KB cells after 48 hrs by MTT assay; format: functional, cell-based
[3] = Solubility in assay condition at 50 uM; format: physicochemical
[4] = target: T1, DNA topoisomerase 1 (Homo sapiens) (UniProt P11387); assay: Inhibition of DNA topoisomerase 1-mediated supercoiled Escherichia coli pBR322 DNA relaxation upto 25 uM after 30 mins
T1 sequence (whole entry): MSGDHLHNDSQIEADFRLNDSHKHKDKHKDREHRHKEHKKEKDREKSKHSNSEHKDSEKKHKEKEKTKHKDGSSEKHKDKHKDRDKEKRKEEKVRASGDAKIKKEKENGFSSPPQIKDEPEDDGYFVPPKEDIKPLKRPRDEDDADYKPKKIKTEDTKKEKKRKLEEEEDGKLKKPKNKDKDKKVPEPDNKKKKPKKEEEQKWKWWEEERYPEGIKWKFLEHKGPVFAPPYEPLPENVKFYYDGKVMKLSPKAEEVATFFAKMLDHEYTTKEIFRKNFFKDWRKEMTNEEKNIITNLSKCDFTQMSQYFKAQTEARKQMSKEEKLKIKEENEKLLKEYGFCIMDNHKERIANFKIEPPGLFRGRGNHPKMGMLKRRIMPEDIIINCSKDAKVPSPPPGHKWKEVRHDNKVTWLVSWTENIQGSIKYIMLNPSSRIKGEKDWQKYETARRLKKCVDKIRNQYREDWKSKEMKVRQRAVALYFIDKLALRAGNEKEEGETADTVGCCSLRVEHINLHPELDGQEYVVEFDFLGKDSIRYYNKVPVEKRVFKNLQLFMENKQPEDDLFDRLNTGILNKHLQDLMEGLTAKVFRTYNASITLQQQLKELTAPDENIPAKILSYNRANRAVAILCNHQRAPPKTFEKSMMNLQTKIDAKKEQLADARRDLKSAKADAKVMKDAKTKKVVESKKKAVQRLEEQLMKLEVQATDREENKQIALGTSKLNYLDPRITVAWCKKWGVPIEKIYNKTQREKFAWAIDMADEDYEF

## CCn1cc(-c2nc3ccc(N)cc3[nH]2)c(=O)c2cc(F)c(N3CCNCC3)nc21
HeLa
  GI50: > 10 µM
  pIC50: < 5.00
HepG2
  GI50: > 10 µM
  pIC50: < 5.00
A549
  GI50: 0.5 µM
  pIC50: < 5.00
K562
  pIC50: < 5.00
A2780
  pIC50: 4.37
HT-29
  GI50: > 10 µM
  pIC50: < 5.00
MCF7
  GI50: > 10 µM
  pIC50: < 5.00
AGS
  GI50: 6.7 µM
  pIC50: 5.04
Bel-7402
  pIC50: 4.03
PC-3
  GI50: > 10 µM
  pIC50: < 5.00
THP-1
  pIC50: 5.09
[1]
  GI50: > 10 µM
  pIC50: < 5.00
U-937
  pIC50: < 5.00
[2]
  GI50: > 10 µM
  pIC50: < 5.00
KB
  pIC50: 4.52

## CCn1cc(-c2nc3ccc(N)cc3[nH]2)c(=O)c2cc(F)c(N3CCN(C)CC3)cc21
HeLa
  GI50: > 10 µM
  pIC50: < 5.00
HepG2
  GI50: > 10 µM
  pIC50: < 5.00
A549
  GI50: 1 µM
  pIC50: < 5.00
K562
  pIC50: < 5.00
A2780
  pIC50: < 4.30
HT-29
  GI50: > 10 µM
  pIC50: < 5.00
MCF7
  GI50: > 10 µM
  pIC50: < 5.00
AGS
  GI50: 10 µM
  pIC50: < 5.00
Bel-7402
  pIC50: < 4.30
PC-3
  GI50: > 10 µM
  pIC50: < 5.00
THP-1
  pIC50: < 5.00
[1]
  GI50: > 10 µM
  pIC50: < 5.00
U-937
  pIC50: < 5.00
[2]
  GI50: > 10 µM
  pIC50: < 5.00
KB
  pIC50: < 4.30

## CCn1cc(-c2nc3ccccc3[nH]2)c(=O)c2cc(F)c(N3CCNCC3)nc21
HeLa
  GI50: 6.4 µM
  pIC50: 5.00
HepG2
  GI50: 6.8 µM
  pIC50: 5.04
A549
  GI50: 4.9 µM
  pIC50: 5.11
K562
  pIC50: 5.04
A2780
  pIC50: 5.32
HT-29
  GI50: > 10 µM
  pIC50: < 5.00
MCF7
  GI50: 8.3 µM
  pIC50: 5.02
AGS
  GI50: 2.1 µM
  pIC50: 5.18
Bel-7402
  pIC50: 5.39
PC-3
  GI50: > 10 µM
  pIC50: < 5.00
THP-1
  pIC50: < 5.00
[1]
  GI50: 3.3 µM
  pIC50: 5.00
U-937
  pIC50: < 5.00
[2]
  GI50: 3.7 µM
  pIC50: 5.11
KB
  pIC50: 5.70

## C[C@H]1COc2c(N3CCN(C)CC3)c(F)cc3c(=O)c(-c4nc5ccc([N+](=O)[O-])cc5s4)cn1c23
[3]
  solubility: Insoluble
HeLa
  GI50: > 10 µM
  pIC50: < 5.00
HepG2
  GI50: 7.6 µM
  pIC50: < 5.00
A549
  GI50: 3.9 µM
  pIC50: < 5.00
K562
  pIC50: < 5.00
A2780
  pIC50: 5.92
HT-29
  GI50: 5 µM
  pIC50: 5.00
MCF7
  GI50: > 10 µM
  pIC50: < 5.00
AGS
  GI50: 7 µM
  pIC50: 5.06
Bel-7402
  pIC50: 5.70
PC-3
  GI50: 1.8 µM
  pIC50: 5.00
THP-1
  pIC50: < 5.00
[1]
  GI50: > 10 µM
  pIC50: < 5.00
U-937
  pIC50: < 5.00
[2]
  GI50: > 10 µM
  pIC50: < 5.00
KB
  pIC50: 6.22
[4]
  inhibition: inactive

## CCn1cc(-c2nc3ccc([N+](=O)[O-])cc3s2)c(=O)c2cc(F)c(N3CCN(C)CC3)cc21
HeLa
  GI50: > 10 µM
  pIC50: < 5.00
HepG2
  GI50: > 10 µM
  pIC50: < 5.00
A549
  GI50: 4.7 µM
  pIC50: 5.00
K562
  pIC50: < 5.00
A2780
  pIC50: 5.37
HT-29
  GI50: > 10 µM
  pIC50: < 5.00
MCF7
  GI50: > 10 µM
  pIC50: < 5.00
AGS
  GI50: 2.6 µM
  pIC50: 5.35
Bel-7402
  pIC50: 5.11
PC-3
  GI50: 5.5 µM
  pIC50: 5.12
THP-1
  pIC50: < 5.00
[1]
  GI50: > 10 µM
  pIC50: < 5.00
U-937
  pIC50: < 5.00
[2]
  GI50: > 10 µM
  pIC50: < 5.00
KB
  pIC50: 5.24

## CCn1cc(-c2nc3ccccc3[nH]2)c(=O)c2cc(F)c(N3CCNCC3)cc21
HeLa
  GI50: > 10 µM
  pIC50: < 5.00
HepG2
  GI50: > 10 µM
  pIC50: < 5.00
A549
  GI50: 0.6 µM
  pIC50: 5.33
K562
  pIC50: < 5.00
A2780
  pIC50: 6.10
HT-29
  GI50: > 10 µM
  pIC50: < 5.00
MCF7
  GI50: > 10 µM
  pIC50: < 5.00
AGS
  GI50: 9.5 µM
  pIC50: < 5.00
Bel-7402
  pIC50: 4.56
PC-3
  GI50: > 10 µM
  pIC50: < 5.00
THP-1
  pIC50: < 5.00
[1]
  GI50: > 10 µM
  pIC50: < 5.00
U-937
  pIC50: < 5.00
[2]
  GI50: > 10 µM
  pIC50: < 5.00
KB
  pIC50: 4.98
